The list shows a part of the results. Active and inactive are the calls of the source.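 Rule for the calls, unless noted: active = mean duplicate activation above the buffer control mean plus 5 SD of those controls; inactive = the rest.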
Assays:
[1] = biological target: T1, Potassium voltage-gated channel subfamily E member 1 (Homo sapiens) + Potassium voltage-gated channel subfamily KQT member 1 (Homo sapiens) (UniProt P15382+P51787); test: KCNQ1-E1 channel activation – thallium flux, CHO-K1 KCNQ1/E1 cells, selectivity assay for KCNQ1 potentiator project, confirmation (AID 493186); conditions: FluxOR thallium flux, at 10 µM; hits give high values;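 for activation: 0% = assay buffer control and 100% = R-L3 activator control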
T1 sequence (P51787 whole entry, looked up): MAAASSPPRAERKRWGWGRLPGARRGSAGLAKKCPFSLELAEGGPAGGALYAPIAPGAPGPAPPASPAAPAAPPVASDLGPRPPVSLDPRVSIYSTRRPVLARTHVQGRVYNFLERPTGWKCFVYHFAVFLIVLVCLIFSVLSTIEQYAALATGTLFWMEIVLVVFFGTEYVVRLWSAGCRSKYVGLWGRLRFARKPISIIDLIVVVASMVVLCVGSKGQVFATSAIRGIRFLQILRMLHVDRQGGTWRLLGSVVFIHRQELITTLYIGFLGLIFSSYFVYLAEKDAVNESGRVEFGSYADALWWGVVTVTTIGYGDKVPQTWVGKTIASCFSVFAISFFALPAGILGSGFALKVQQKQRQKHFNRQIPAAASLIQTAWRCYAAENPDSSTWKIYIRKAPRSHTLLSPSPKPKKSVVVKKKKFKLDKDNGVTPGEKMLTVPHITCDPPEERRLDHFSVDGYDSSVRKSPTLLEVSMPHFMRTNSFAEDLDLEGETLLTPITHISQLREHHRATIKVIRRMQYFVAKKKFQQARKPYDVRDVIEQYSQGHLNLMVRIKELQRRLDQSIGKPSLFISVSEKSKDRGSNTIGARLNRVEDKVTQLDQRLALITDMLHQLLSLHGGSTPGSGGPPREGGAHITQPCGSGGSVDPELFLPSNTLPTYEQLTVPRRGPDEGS
Outline: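 Test system – CHO-K1 cells with KCNQ1/E1 · Measured by – FluxOR Tl+ flux fluorescence, kinetic read · Controls – buffer low control, R-L3 high control · Times – dye 90 min, compound 20 min, room temperature · Replication – duplicate wells per compound · Doses – one test concentration · Evaluation – fluorescence rise relative to baseline, as percent of R-L3 response above buffer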

[2] = nonspecific activity in CHO-K1 cells without KCNQ1 – parental CHO cells, Tl flux, counter-screen for KCNQ1 inhibitor project (AID 588366;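 active = mean of duplicate thallium-flux fluorescence ratios in parental host cells more than 5 SD below the buffer control mean, cut at about 0.38 in these data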;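 note: ratio is peak minus minimum fluorescence divided by baseline fluorescence; actives read low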); conditions: parental CHO-K1, FluxOR thallium flux fluorescence ratio; at 10 µM; hits give low values; zero means no signal rise above baseline
Outline: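 Assay system: untransfected parental CHO-K1 cells / Also added: depolarizing K2SO4 plus Tl2SO4 stimulus, each 12.5 mM in 5x stock / Timing: FluxOR dye loading 90 min, compound exposure 20 min, room temperature / Technique: real-time thallium-sensitive FluxOR dye fluorescence reading / Read-out: baseline-normalized fluorescence amplitude ratio, averaged over duplicates / Replicates: duplicates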

[3] = biological target: Potassium voltage-gated channel subfamily KQT member 2 (Rattus norvegicus) (UniProt O88943); test: block of rat KCNQ2 potassium channel – cell-based, selectivity assay for KCNQ1 inhibitor project (AID 651746;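 active = mean percent inhibition of the KCNQ2 thallium signal more than 5 SD above the buffer-only control wells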); conditions: KCNQ2 cells, FluxOR thallium flux fluorescence, at 10 µM; hits give high values
Sequence of Potassium voltage-gated channel subfamily KQT member 2 (Rattus norvegicus) (O88943 whole entry, looked up): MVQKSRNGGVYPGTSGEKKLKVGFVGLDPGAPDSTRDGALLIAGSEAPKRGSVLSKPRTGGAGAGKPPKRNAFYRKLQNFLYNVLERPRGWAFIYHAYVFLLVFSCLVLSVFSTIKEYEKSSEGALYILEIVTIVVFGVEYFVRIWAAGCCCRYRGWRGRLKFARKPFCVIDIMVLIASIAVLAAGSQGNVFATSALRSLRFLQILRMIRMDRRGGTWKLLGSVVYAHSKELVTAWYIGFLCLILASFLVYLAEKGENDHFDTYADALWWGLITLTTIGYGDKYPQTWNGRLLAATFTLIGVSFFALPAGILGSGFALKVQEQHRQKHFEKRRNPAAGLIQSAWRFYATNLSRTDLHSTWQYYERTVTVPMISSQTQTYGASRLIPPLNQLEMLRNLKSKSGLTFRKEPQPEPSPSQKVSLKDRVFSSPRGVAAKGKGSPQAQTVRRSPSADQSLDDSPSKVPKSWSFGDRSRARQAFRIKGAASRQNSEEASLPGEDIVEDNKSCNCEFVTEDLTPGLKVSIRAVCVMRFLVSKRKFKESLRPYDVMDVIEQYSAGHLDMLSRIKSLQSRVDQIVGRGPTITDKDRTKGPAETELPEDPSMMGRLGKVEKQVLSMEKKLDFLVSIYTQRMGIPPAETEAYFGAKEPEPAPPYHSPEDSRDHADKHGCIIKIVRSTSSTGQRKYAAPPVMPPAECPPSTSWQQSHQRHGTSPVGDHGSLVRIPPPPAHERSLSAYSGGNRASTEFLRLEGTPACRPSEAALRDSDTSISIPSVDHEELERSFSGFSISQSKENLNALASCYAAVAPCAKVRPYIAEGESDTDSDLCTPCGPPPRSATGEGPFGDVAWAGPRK

[4] = biological target: T1, Potassium voltage-gated channel subfamily E member 1 (Homo sapiens) + Potassium voltage-gated channel subfamily KQT member 1 (Homo sapiens); test: block of human IKs channel complex – CHO-K1 cells, thallium flux, FluxOR, selectivity assay for KCNQ1 inhibitor project (AID 652147;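 active = mean percent inhibition of duplicate wells above the buffer-only control mean plus 3 SD of those controls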); conditions: KCNQ1/KCNE1 cells, FluxOR thallium flux fluorescence, at 10 µM; hits give high values
Outline: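 test system = KCNQ1/KCNE1 cells | schedule = 20 min compound pre-incubation at room temperature | detection = FluxOR thallium influx fluorescence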

SMILES: Cc1cccc(C(=O)NC(=S)NNC(=O)c2ccccc2Cl)c1
- outcome [1]: inactive

SMILES: NC(=Nc1ccccc1)Nc1ccccc1
- outcome [1]: inactive

SMILES: Cc1onc(-c2ccccc2)c1C(=O)NNC(=S)NC(=O)c1ccc(Cl)cc1Cl
- outcome [1]: inactive

SMILES: Cc1cccc(C(=O)NNC(=S)NC(=O)c2ccccc2)c1
- activation [1]: 46.6% (active)

SMILES: CCN1/C(=C\c2ccc3ccccc3[n+]2CC)Sc2cc(C)ccc21
- fluorescence ratio (Tl flux) [2]: 0.043 (active)
- outcome [3]: inactive
- outcome [4]: inactive

SMILES: CCCCC(=O)NNC(=S)NC(=O)C(c1ccccc1)c1ccccc1
- outcome [1]: inactive

SMILES: CC(Oc1ccc(Cl)cc1)C(=O)NNC(=S)NC(=O)c1ccco1 (configuration not stated)
- activation [1]: 13.8% (active)

SMILES: Cc1ccc(OCC(=O)NNC(=S)NC(=O)C(C)(C)C)c(Br)c1
- outcome [1]: inactive

SMILES: COc1ccc(C(=O)NNC(=S)NC(=O)c2ccccc2)cc1
- activation [1]: 20.5% (active)

SMILES: COc1ccc(C(=O)NC(=S)NNC(=O)c2cccc(C)c2)cc1
- activation [1]: 31.9% (active)

SMILES: CC1CN(C(=O)c2ccc(NS(=O)(=O)c3ccc(C(C)(C)C)cc3)cc2)CC(C)O1 (configuration not stated)
- outcome [1]: inactive

SMILES: CC(C)(C)C(=O)NC(=S)NNC(=O)C(c1ccccc1)c1ccccc1
- outcome [1]: inactive

SMILES: Cc1onc(-c2ccccc2)c1C(=O)NNC(=S)NC(=O)c1ccc(F)cc1
- outcome [1]: inactive

SMILES: Cc1onc(-c2ccccc2)c1C(=O)NNC(=S)NC(=O)c1ccc(Br)cc1
- outcome [1]: inactive

SMILES: Cc1ccccc1C(=O)NNC(=S)NC(=O)c1ccc(Cl)cc1Cl
- activation [1]: 19.9% (active)

— PubChem BioAssay
